From ChEMBL document CHEMBL1151756, “Design, synthesis, and biological evaluation of N-carboxyphenylpyrrole derivatives as potent HIV fusion inhibitors targeting gp41” (J Med Chem, 2008)
Calls of active or inactive are those of the source. The rule behind the calls is not given here.

How the values were obtained:
MT2 = assay: Cytotoxicity against human MT2 cells after 4 days by XTT assay; type: cell-based; details: mt2, 96 h
Method in brief: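 XTT assay: MT-2 cells (5 × 10⁵/mL) incubated with compound at graded concentrations at 37 °C for 4 days. XTT (1 mg/mL) containing 0.02 μM PMS then added, and A450 read after 4 h. CC50 calculated.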

[1] = tested on: Human immunodeficiency virus 1; assay: Antiviral activity against HIV1 3B in human MT2 cells assessed as inhibition of p24 antigen level after 4 days by ELISA; type: functional, organism-based; details: Human immunodeficiency virus 1, 3B, MT2, 96 h
Method in brief: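 Medium then replaced without compound. Day 4 post-infection, supernatants lysed with 5% Triton X-100; p24 measured by sandwich ELISA with HIVIG capture, anti-p24 mAb, TMB, A450, and a recombinant p24 standard curve. Triplicates; EC50 calculated from percent inhibition.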

[2] = Inhibition of HIV1 3B gp41 six-helix bundle formation after 30 mins by sandwich ELISA
[3] = Selectivity index, ratio of CC50 for human MT2 cells to EC50 for HIV1 3B; type: toxicity, cell-based; details: read-out: Ratio CC50/EC50
[4] = tested on: Human immunodeficiency virus 1; assay: Antiviral activity against HIV1 3B in human MT2 cells assessed as reduction of virus-induced cytopathogenicity; type: functional, organism-based

| Structure (SMILES) | CC50 (MT2) [µM] | EC50 [1] [µM] | IC50 [2] [µM] | selectivity ratio [3] | Activity [4] |
| --- | --- | --- | --- | --- | --- |
| COc1ccc(N2C(=O)CSC2=S)cc1 | 89.6 | 63.4 | > 1000 | 1.41 |  |
| O=C(O)c1cc(-n2cccc2)ccc1O |  | 9.66 | 48.7 |  |  |
| O=C(O)c1cccc(-n2cccc2)c1 | 302 | 44.8 | 211 | 6.74 |  |
| O=C(O)c1ccc(-c2noc(CCl)n2)cc1 | 64 | 3.91 | > 420 | 16.4 |  |
| O=C(O)c1cccc(-c2noc(C(F)(F)F)n2)c1 | > 400 | > 400 | > 1000 |  |  |
| COC(=O)c1ccc(-c2noc(CCl)n2)cc1 | 14.2 | 41.4 | > 395 | 0.34 |  |
| Cc1ccc(C)n1-c1ccc(Cl)cc1C(=O)O |  | 8.56 | 60.3 |  |  |
| O=C1CSC(=S)N1c1ccc(O)cc1 | 84.9 | 35.7 | > 1000 | 2.38 |  |
| O=C(O)c1ccc(-c2noc(CBr)n2)cc1 | 81.9 | 127 | > 353 | 0.64 |  |
| O=C(O)Cc1ccc(-n2cccc2)cc1 |  | 371 |  |  |  |
| O=C(O)c1ccc(-c2noc(C(F)(F)F)n2)cc1 | 82.2 | 3.06 | 224 | 26.9 |  |
| O=C(O)c1cc(-n2cccc2)ccc1Cl | 336 |  | 58.7 |  |  |
| Cc1ccc(C)n1-c1cccc(C(=O)O)c1 | 88.4 | 11.8 | 42.2 | 7.49 |  |
| Cc1ccc(C)n1-c1ccc(O)c(C(=O)O)c1 | 133 | 0.69 | 37.4 |  | Active |
| CCOC(=O)c1ccc(-c2noc(CO)n2)cc1 | 385 | 373 | 178 | 1.03 |  |
| O=C(O)c1cc(N2C(=O)CSC2=S)ccc1O | 152 | 166 | > 1000 | 0.92 |  |
| Cc1ccc(C)n1-c1cccc(-c2nnn[nH]2)c1 | 249 | 7.7 | 25.6 | 32.4 |  |
| O=C(O)c1ccc(N2C(=O)C=CC2=O)cc1 | > 400 | 205 | > 1000 | > 1.95 |  |
| Cc1ccc(C)n1-c1ccc(Cl)c(C(=O)O)c1 | 211 | 1.52 | 78.7 | 139 |  |
| O=C(O)c1cccc(N2C(=O)CSC2=S)c1 | 165 | 204 | > 1000 | 0.81 |  |

| Structure (SMILES) | CC50 (MT2) [µM] | EC50 [1] [µM] | IC50 [2] [µM] | selectivity ratio [3] | Activity [4] |
| --- | --- | --- | --- | --- | --- |
| Cc1ccc(C)n1-c1ccc(CC(=O)O)cc1 | 204 | 2.1 | 225 | 97.1 |  |
| O=C(O)c1cccc(-c2noc(CCl)n2)c1 | 64.9 | 57.7 | 346 | 1.12 |  |
| N#CSCc1nc(-c2ccc(C(=O)O)cc2)no1 | 383 | 68 | 178 | 5.64 |  |
| O=C(O)c1ccc(-c2noc(CO)n2)cc1 | 455 | 153 | 26.4 | 2.98 |  |
| Cc1ccc(C)n1-c1ccc(C(=O)O)cc1 | 136 | 174 | 189 | 0.78 |  |
| O=C(O)c1ccc(N2C(=O)C=CC2=O)cc1O | > 400 | > 400 | > 1000 |  |  |
| Nc1nnc(-c2ccc(C(=O)O)cc2)s1 | > 400 | > 400 | > 1000 |  |  |
| COC(=O)c1ccc(N2C(=O)C=CC2=O)cc1O | 66.2 | 39.4 | 101 | 1.68 |  |
| O=C(O)c1ccc(-n2cccc2)cc1O | 443 | 81.7 | 70.8 | 5.42 |  |
| O=C(O)c1ccc(-n2cccc2)cc1 |  | 69.2 | 129 |  |  |
| O=C(O)c1ccc(N2C(=O)CSC2=S)cc1 | 143 | 258 | > 1000 | 0.56 |  |
| COC(=O)c1ccc(-c2noc(CSC#N)n2)cc1 | 43.7 | 11 | 171 | 3.99 |  |
| O=C(O)c1cc(N2C(=O)CSC2=S)ccc1Cl | 155 | 179 | > 1000 | 0.87 |  |
| O=C(O)c1ccc(Cn2cccc2)cc1 |  | 63.9 | 157 |  |  |
| c1cc(-c2nnn[nH]2)cc(-n2cccc2)c1 | 436 | 41 | 226 | 10.6 |  |
| Cc1ccc(C)n1-c1ccc(S(N)(=O)=O)cc1 | 117 | 99.1 | 182 | 1.18 |  |
| COC(=O)c1ccc(-c2noc(CBr)n2)cc1 | 32.7 | 88 | > 337 | 0.37 |  |
| O=C1CSC(=S)N1c1cccc(C(F)(F)F)c1 | 85.4 | 116 | > 1000 | 0.74 |  |
| COC(=O)c1ccc(-n2c(C)ccc2C)cc1O | 88.9 | 59.1 | 287 | 1.5 |  |
| COC(=O)c1ccc(-n2cccc2)cc1O | 379 | 35.4 |  | 10.7 |  |
